# pIC50, pKd: −log10 of the molar value. Activity calls are given as the source filed them. No cut-off for these calls is given here.
# Columns and labels:
# [1] = Stabilization of hybrid telomeric htg22 G-quadruplex DNA (unknown origin) assessed as effect on melting temperature at 15 uM by circular dichroism spectroscopic assay; format: ADME
# Method in brief: (§1)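 CD melting of 3 µM annealed G-quadruplex with or without 15 µM ligand in 10 mM Tris-HCl pH 7.2 with 2 mM KCl (50 mM KCl for htg22 and HRAS); read every 5 °C over 25–95 °C, heating 1 °C/min.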
# [2] = Binding affinity to 1 uM c-MYC promoter G-quadruplex pu22 DNA (unknown origin) at 1 uM after 1 min by fluorescence spectroscopic analysis
# Method in brief: (§2)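 Fluorescence emission spectra of 1 µM compound mixed with 1 µM pre-annealed oligonucleotide (G-quadruplexes folded in 100 mM KCl by heating to 95 °C for 5 min, slow cooling), in Tris-HCl buffer.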
# [3] = Binding affinity to c-KIT1 promoter G-quadruplex DNA (unknown origin) after 1 min by fluorescence titration method; format: ADME
# Method in brief: (§3)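 Oligonucleotide stock added stepwise to fixed-concentration compound in 10 mM Tris-HCl pH 7.2, 100 mM KCl; equilibrated ≥1 min after each addition, emission read with excitation at 350 nm. KD from fitting titration data to the Benesi–Hildebrand equation; 1:1 stoichiometry checked by Job plot.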
# [4] = Stabilization of c-Kit1 promoter G-quadruplex DNA (unknown origin) assessed as effect on melting temperature at 15 uM by circular dichroism spectroscopic assay; format: ADME; method in brief: as §1
# [5] = Stabilization of BCL2 promoter G-quadruplex DNA (unknown origin) assessed as effect on melting temperature at 15 uM by circular dichroism spectroscopic assay; format: ADME
# Method in brief: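 G-quadruplex at 3 µM, with or without 15 µM compound, in 10 mM Tris-HCl pH 7.2 containing 2 mM KCl; CD recorded every 5 °C from 25 to 95 °C at a heating rate of 1 °C/min.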
# [6] = species on record: Homo sapiens; experiment: Stabilization of c-Myc promoter G-quadruplex DNA in human Raji cells assessed as downregulation of exon 2 transcriptional level after 6 hrs by RT-PCR analysis; format: cell-based
# Method in brief: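 RAJI and CA46 cells treated 6 h over a concentration range; total RNA reverse-transcribed (oligo dT18, M-MLV, 42 °C 1 h then 85 °C 5 min); exon 1 and exon 2 amplified by real-time PCR with exon-specific primers, products run on 1% agarose gel; three repeats.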
# [7] = test system: HeLa; experiment: Cytotoxicity against human HeLa cells assessed as reduction in cell viability after 24 hrs by MTT assay; format: functional, cell-based
# Method in brief: (§4)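 Cells seeded at 5.0×10^3 per well, exposed to compound for 24 h; MTT (2.5 mg/mL) added for 4 h, formazan dissolved in DMSO, OD read at 570 nm. Triplicate; IC50 from curves of mean OD against concentration.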
# [8] = Cytotoxicity against mouse primary mesangial cells assessed as reduction in cell viability after 24 hrs by MTT assay; format: cell-based; method in brief: as §4
# [9] = test system: BJ; experiment: Cytotoxicity against human BJ cells assessed as reduction in cell viability after 24 hrs by MTT assay; format: cell-based; method in brief: as §4
# [10] = test system: BJ; experiment: Cytotoxicity against human BJ cells assessed as cell growth inhibition at 1.2 to 3 uM after 130 hrs by RTCA assay; format: cell-based
# Method in brief: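 Cells seeded at 2000 per well on impedance plates, settled 20 min at room temperature, profiled 24 h; medium then replaced with compound-containing medium and cells monitored to 130 h total. Cell index normalized to 1.0 at the time point just before compound addition.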
# [11] = test system: SiHa; experiment: Induction of apoptosis in human SiHa cells assessed as late apoptotic cells at 5 uM after 24 hrs by Annexin V-FITC/propidium iodide-staining based flow cytometric analysis; format: functional
# [12] = Stabilization of Bcl2 G-quadruplex DNA in human SiHa cells assessed as effect on Bcl2 mRNA level at 1.25 to 5 uM fter 6 hrs by RT-PCR method; format: ADME, cell-based
# Method in brief: (§5)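 SiHa cells (2.0×10^5 per well) treated 6 h; total RNA (2 µg) reverse-transcribed with oligo dT18 and M-MLV at 42 °C for 1 h, 85 °C for 5 min; PCR: 95 °C 5 min, then 30 cycles of 95 °C 30 s, 58 °C 30 s, 72 °C 40 s; products checked on agarose gel.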
# [13] = Stabilization of HRAS G-quadruplex DNA in human SiHa cells assessed as effect on HRAS mRNA level at 1.25 to 5 uM fter 6 hrs by RT-PCR method; format: ADME, cell-based; method in brief: as §5
# [14] = test system: U2OS; experiment: Cytotoxicity against human U2OS cells assessed as reduction in cell viability after 24 hrs by MTT assay; format: functional, cell-based; method in brief: as §4
# [15] = test system: SiHa; experiment: Induction of cell cycle arrest in human SiHa cells assessed as downregulation of Cyclin D1 protein levels after 24 hrs by Western blot analysis; format: functional, cell-based
# Method in brief: (§6)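 SiHa cells (2.0×10^5 per well) treated 24 h, lysed at 4 °C for 30 min, supernatant cleared at 15,000 rpm; protein measured by BCA, 30 µg resolved on 10% SDS-PAGE, transferred to nitrocellulose, blocked in 5% milk/TBS-Tween 1 h, primary antibodies overnight at 4 °C, HRP secondaries 2 h at room temperature.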
# [16] = test system: SiHa; experiment: Induction of cell cycle arrest in human SiHa cells assessed as upregulation of p15 protein levels after 24 hrs by Western blot analysis; format: functional, cell-based; method in brief: as §6
# [17] = test system: SiHa; experiment: Induction of cell cycle arrest in human SiHa cells assessed as upregulation of p27 protein levels after 24 hrs by Western blot analysis; format: functional, cell-based; method in brief: as §6
# [18] = test system: SiHa; experiment: Antitumor activity against human SiHa cells xenografted in nude BALB/c mouse assessed as tumor growth inhibition at 20 mg,kg, ip administered every other day for 24 days; format: functional
# Method in brief: (§7)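 BALB/c nude mice (5 weeks old) given 1×10^7 SiHa cells subcutaneously in right flank; at ~50 mm3 tumor volume, randomized (10 per group) and dosed intraperitoneally every other day for 24 days; controls got equal-volume saline. Caliper volume as 1/2 × length × width2; tumors weighed at end; inhibition rate = (1 − mean treated tumor weight/mean control tumor weight) × 100%.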
# [19] = test system: SiHa; experiment: Antitumor activity against human SiHa cells xenografted in nude BALB/c mouse assessed as tumor growth inhibition at 10 mg,kg, ip administered every other day for 24 days; format: functional; method in brief: as §7
# [20] = Binding affinity to up to 10 uM hybrid telomeric htg22 G-quadruplex DNA (unknown origin) at 1 uM after 1 min by fluorescence spectroscopic analysis; format: ADME; method in brief: as §3
# [21] = Binding affinity to 1 uM BCL2 promoter G-quadruplex DNA (unknown origin) at 1 uM after 1 min by fluorescence spectroscopic analysis; format: ADME; method in brief: as §2
# [22] = Binding affinity to 1 uM KRAS promoter G-quadruplex DNA (unknown origin) at 1 uM after 1 min by fluorescence spectroscopic analysis; format: ADME; method in brief: as §2
# [23] = Binding affinity to 1 uM PDGFA promoter G-quadruplex DNA (unknown origin) at 1 uM after 1 min by fluorescence spectroscopic analysis; format: ADME; method in brief: as §2
# [24] = Stabilization of PDGFA G-quadruplex DNA in human SiHa cells assessed as effect on PDGFA mRNA level at 1.25 to 5 uM fter 6 hrs by RT-PCR method; format: ADME, cell-based; method in brief: as §5
compound,measurement,setting,value
CCn1c2ccccc2c2cc(-c3nc(-c4ccc(N5CCN(C)CC5)cc4)c(-c4ccc(N5CCN(C)CC5)cc4)n3-c3ccc(OC)cc3)ccc21,Activity,[1],Not Active
same,Activity,[2],Active
same,pKd,[3],6.10
same,Activity,[4],Not Active
same,Activity,[5],Not Active
same,Activity,[6],Dose-dependent effect
same,pIC50,[7],5.68
same,pIC50,[8],4.81
same,pIC50,[9],4.80
same,growth inhibition (GI),[10],Non-Toxic
same,Activity,[11],52%
same,Activity,[12],Not Active
same,Activity,[13],Not Active
same,pIC50,[14],5.17
same,Activity,[15],Dose-dependent effect
same,Activity,[16],Dose-dependent effect
same,Activity,[17],Dose-dependent effect
same,TGI,[18],69%
same,TGI,[19],64%
same,Activity,[20],Not Active
same,Activity,[21],Not Active
same,Activity,[22],Not Active
same,Activity,[23],Not Active
same,Activity,[24],Not Active
